# In ChEMBL document CHEMBL1156535, “Thiocarbamates as non-nucleoside HIV-1 reverse transcriptase inhibitors. Part 1: Parallel synthesis, molecular modelling and structure-activity relationship studies on O-[2-(hetero)arylethyl]-N-phenylthiocarbamates” (Bioorg Med Chem, 2008):
# Activity calls are given as the source filed them. No cut-off for these calls is given here.
# Assays:
# [1] = Cytotoxicity against human MT4 cells by MTT assay; assay type: cell-based
# Summary of the method: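 Mock-infected MT-4 cells; viability by MTT method; CC50 taken as concentration reducing viability by 50%. Mean of three separate experiments, variation among triplicates under 10%.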
# [2] = test system: Human immunodeficiency virus 1; experiment: Antiretroviral activity against HIV1 in human MT4 cells assessed as reduction in virus-induced cytopathogenicity by MTT assay; assay type: functional, organism-based; settings: Human immunodeficiency virus 1, MT4
# Summary of the method: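 MT-4 cells infected with HIV-1; MTT read-out of viability; EC50 taken as concentration giving 50% protection from virus-induced cytopathogenicity. Mean of three separate experiments, variation among triplicates under 10%.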
# [3] = Selectivity index, ratio of CC50 for human MT4 cells to EC50 for HIV1; assay type: toxicity, cell-based; settings: read-out: Ratio CC50/EC50
# [4] = test system: Human immunodeficiency virus 1; experiment: Antiviral activity against HIV1 in human C8166 cells assessed as reduction of p24 antigen level; assay type: functional, organism-based; settings: Human immunodeficiency virus 1, C8166
# Summary of the method: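 C8166 cultures infected with HIV-1; p24 antigen levels measured; EC90 taken as dose lowering p24 by 90%.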
# [5] = test system: HIV-1 Y181C mutant (Human immunodeficiency virus 1); experiment: Antiviral activity against HIV1 with reverse transcriptase Y181C mutation in human MT4 cells assessed as reduction of virus-induced cytopathogenicity by MTT assay; settings: Human immunodeficiency virus 1, MT4
# [6] = test system: HIV-1 K103N/Y181C mutant (Human immunodeficiency virus 1); experiment: Antiviral activity against HIV1 with reverse transcriptase K103N/Y181C mutation in human MT4 cells assessed as reduction of virus-induced cytopathogenicity by MTT assay; settings: for EC50: Human immunodeficiency virus 1, MT4
EC90 [4],SMILES,CC50 [1],EC50 [2],selectivity ratio [3],EC50 [5],Activity [6],EC50 [6]
–,Cc1cccc(NC(=S)OCCc2ccccn2)c1,> 100 µM,7.7 µM,> 13,–,–,–
–,Cc1ccc(NC(=S)OCCc2ccccc2)cc1,> 100 µM,4.3 µM,> 23,–,–,–
–,Cc1ccc(NC(=S)OCCc2ccccn2)cc1,75 µM,1.7 µM,44,–,–,–
–,S=C(Nc1ccccc1Cl)OCCc1ccccn1,> 100 µM,43 µM,> 2.3,–,–,–
–,S=C(Nc1ccc(Cl)cc1)OCCc1ccncc1,70 µM,> 70 µM,< 1,–,–,–
0.8 µM,O=[N+]([O-])c1ccc(NC(=S)OCCc2ccccn2)cc1,> 100 µM,0.7 µM,> 143,–,–,–
–,CC(=O)c1ccc(NC(=S)OCCc2ccccn2)cc1,≥ 100 µM,> 100 µM,–,–,–,–
–,S=C(Nc1ccccc1)OCCc1cccs1,> 100 µM,14 µM,> 7.1,–,–,–
–,Cc1ccc(NC(=S)OCCc2ccncc2)cc1,> 100 µM,63 µM,> 1.6,–,–,–
–,CC(C)c1ccc(NC(=S)OCCc2ccccn2)cc1,45 µM,> 45 µM,< 1,–,–,–
–,S=C(Nc1ccc(Cl)c(Cl)c1)OCCc1ccccn1,40 µM,0.2 µM,200,–,–,–
–,O=[N+]([O-])c1ccc(NC(=S)OCCc2ccccc2)cc1,> 100 µM,0.9 µM,> 111,–,–,–
–,S=C(Nc1ccc(Br)cc1)OCCc1ccccn1,37 µM,0.2 µM,185,20 µM,inactive,–
–,N#Cc1ccc(NC(=S)OCCc2ccccn2)cc1,45 µM,0.2 µM,225,–,–,–
–,S=C(Nc1ccc(Cl)cc1)OCCc1ccccn1,52 µM,0.1 µM,520,–,–,–
–,COc1ccc(NC(=S)OCCc2ccccn2)cc1,48 µM,5.6 µM,8.6,–,–,–
–,Fc1cc(F)cc(NC(=S)OCCc2ccccn2)c1,> 100 µM,9 µM,> 11,–,–,–
–,CCc1ccc(NC(=S)OCCc2ccccn2)cc1,44 µM,10 µM,4.4,–,–,–
–,COc1ccc(NC(=S)OCCc2ccccc2)cc1,–,17 µM,2.1,–,–,–
–,S=C(Nc1ccc(Cl)cc1)OCCc1ccccc1,> 100 µM,0.5 µM,> 200,–,–,–

EC90 [4],SMILES,CC50 [1],EC50 [2],selectivity ratio [3],EC50 [5],Activity [6],EC50 [6]
–,O=[N+]([O-])c1cc(NC(=S)OCCc2ccccn2)ccc1Cl,41 µM,0.1 µM,410,–,–,–
–,Fc1ccc(NC(=S)OCCc2ccccn2)cc1,> 100 µM,1.2 µM,> 83,–,–,–
–,O=[N+]([O-])c1cccc(NC(=S)OCCc2ccccn2)c1,100 µM,1.6 µM,63,87 µM,–,91 µM
–,Cc1ccc(NC(=S)OCCc2ccccn2)cc1Cl,59 µM,0.7 µM,84,–,–,–
–,S=C(Nc1ccccc1)OCCc1ccccc1,–,6 µM,17,–,–,–
–,Fc1cccc(NC(=S)OCCc2ccccn2)c1,≥ 100 µM,1.1 µM,≥ 91,–,–,–
–,Fc1ccc(F)c(NC(=S)OCCc2ccccn2)c1,> 100 µM,9 µM,> 11,–,–,–
–,COc1ccc(NC(=S)OCCc2ccncc2)cc1,59 µM,> 59 µM,< 1,–,–,–
–,O=[N+]([O-])c1ccc(NC(=S)OCCc2ccncc2)cc1,> 100 µM,> 100 µM,–,–,–,–
0.015 µM,S=C(NCCc1ccccn1)Nc1ccc(Br)cn1 [TROVIRDINE],–,–,3000,–,–,–
–,FC(F)(F)c1ccc(NC(=S)OCCc2ccccn2)cc1,50 µM,13 µM,3.8,–,–,–
–,S=C(Nc1ccc(Cl)cc1Cl)OCCc1ccccn1,> 100 µM,2.9 µM,> 34,–,–,–
–,CN(C)c1ccc(NC(=S)OCCc2ccccn2)cc1,60 µM,> 60 µM,< 1,–,–,–
–,Fc1cccc(F)c1NC(=S)OCCc1ccccn1,> 100 µM,38 µM,> 2.6,–,–,–
–,FC(F)(F)c1cc(NC(=S)OCCc2ccccn2)ccc1Cl,42 µM,5.5 µM,7.6,–,–,–
–,S=C(Nc1ccccc1)OCCc1ccccn1,> 100 µM,7.4 µM,> 14,–,–,–
–,S=C(Nc1ccc(I)cc1)OCCc1ccccn1,34 µM,0.5 µM,68,–,–,–
–,Cc1ccccc1NC(=S)OCCc1ccccn1,> 100 µM,69 µM,> 1.4,–,–,–
–,O=C1Nc2ccc(Cl)cc2[C@@](C#CC2CC2)(C(F)(F)F)O1 [EFAVIRENZ],–,–,–,0.01 µM,–,0.04 µM
–,S=C(Nc1cccc(Cl)c1)OCCc1ccccn1,47 µM,1.4 µM,34,–,–,–
